Source: ChEMBL document CHEMBL1128523, “Non-peptide fibrinogen receptor antagonists. 7. Design and synthesis of a potent, orally active fibrinogen receptor antagonist” (J Med Chem, 1995)
Each block holds one compound with its values, some of them ahead of it. Where a SMILES comes first, the peptide text is derived from it. Bridges are numbered along the chain shown (N, C = ends).

How the values were obtained:
Canis familiaris [1] = assay: Ex vivo antiplatelet activity was assessed following oral administration at a dose of 1 mg/kg to dogs in the presence of […] and 1 uM of epinephrine at 1440 min; format: functional; settings: Canis lupus familiaris, 24 h
Outline: (§1)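 Four conscious mongrel dogs in slings, single oral 1.0 mg/kg crystalline solid in gelatin capsules; citrated venous blood (3.8% citrate) taken at baseline and 20–1440 min. PRP aggregation to ADP or collagen, each with 1 μM epinephrine, as % inhibition vs baseline. Mean ± SEM, n = 4.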

Canis familiaris [2] = assay: Ex vivo antiplatelet activity was assessed following oral administration at a dose of 1 mg/kg to dogs in the presence of 10 uM of ADP and 1 uM of epinephrine at 90 min; format: functional; settings: Canis lupus familiaris, 1.5 h; outline: as §1
[3] = In vitro concentration required to inhibit the rate of chimp platelet aggregation (in platelet rich plasma) by 50% was determined in presence of 20 uM of ADP; format: functional; settings: Pan troglodytes
Outline: (§2)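 PRP from blood spun at 150g for 5 min, count set to 200 000 cells/mm3 with PPP; 300 μL held 3 min at 37 °C before agonist. Aggregation read as % change in light transmission, PPP = 100%; inhibition relative to baseline response. Mean ± SE, n = 3–7.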

Canis familiaris [4] = assay: Ex vivo antiplatelet activity was assessed following oral administration at a dose of 1 mg/kg to dogs in the presence of 10 uM of ADP and 1 uM of epinephrine at 350 min; format: functional; settings: Canis lupus familiaris; outline: as §1
Canis familiaris [5] = assay: Ex vivo antiplatelet activity was assessed following oral administration at a dose of 1 mg/kg to dogs in the presence of 10 uM of ADP and 1 uM of epinephrine at 1440 min; format: functional; settings: Canis lupus familiaris, 24 h; outline: as §1
Canis familiaris [6] = assay: Ex vivo antiplatelet activity was assessed following oral administration at a dose of 1 mg/kg to dogs in the presence of […] and 1 uM of epinephrine at 300 min; format: functional; settings: Canis lupus familiaris, 5 h; outline: as §1
Canis familiaris [7] = assay: Ex vivo antiplatelet activity was assessed following oral administration at a dose of 1 mg/kg to dogs in the presence of […] and 1 uM of epinephrine at 70 min; format: functional; settings: Canis lupus familiaris; outline: as §1
Canis familiaris [8] = assay: Ex vivo antiplatelet activity was assessed following oral administration at a dose of 1 mg/kg to dogs in the presence of […] and 1 uM of epinephrine at 250 min; format: functional; settings: Canis lupus familiaris; outline: as §1
Canis familiaris [9] = assay: Ex vivo antiplatelet activity was assessed following oral administration at a dose of 1 mg/kg to dogs in the presence of […] and 1 uM of epinephrine at 200 min; format: functional; settings: Canis lupus familiaris; outline: as §1
Homo sapiens [10] = species on record: Homo sapiens; assay: In vitro concentration required to inhibit the rate of human platelet aggregation (in platelet rich plasma) by 50% was determined in presence of 10 uM of epinephrine; format: functional; outline: as §2
Canis familiaris [11] = assay: Ex vivo antiplatelet activity was assessed following oral administration at a dose of 1 mg/kg to dogs in the presence of 10 uM of ADP and 1 uM of epinephrine at 200 min; format: functional; settings: Canis lupus familiaris; outline: as §1
Canis familiaris [12] = assay: Ex vivo antiplatelet activity was assessed following oral administration at a dose of 1 mg/kg to dogs in the presence of […] and 1 uM of epinephrine at 20 min; format: functional; settings: Canis lupus familiaris; outline: as §1
[13] = In vitro concentration required to inhibit the rate of chimp platelet aggregation (in platelet rich plasma) by 50% was determined in presence of 10 ug/mL of collagen; format: functional; settings: Pan troglodytes; outline: as §2
Homo sapiens [14] = species on record: Homo sapiens; assay: In vitro concentration required to inhibit the rate of human platelet aggregation (in platelet rich plasma) by 50% was determined in presence of 10 uM of ADP; format: functional; outline: as §2
Homo sapiens [15] = species on record: Homo sapiens; assay: Concentration required to inhibit the rate of platelet aggregation by 50% was determined with human gel filtered platelets (GFP); format: functional
Outline: (§3)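 Light-transmittance aggregometry at 37 °C on human gel-filtered platelets (2 × 10^8 platelets/mL) with 0.1 mg/mL human fibrinogen and 1 mM CaCl2; 10 μM ADP added last to start aggregation.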

Canis familiaris [16] = species on record: Canis familiaris; assay: Whole blood platelet count was determined in 10e3/uL; format: functional, Canis lupus familiaris
Outline: (§4)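 Dogs given 1.0 mg/kg orally by capsule (n = 4); 1 mL citrated venous blood per time point (baseline to 1440 min) counted on an automated hematology analyzer; reported as 10^3/μL and Δ% from baseline, mean ± SEM.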

Canis familiaris [17] = assay: Ex vivo antiplatelet activity was assessed following oral administration at a dose of 1 mg/kg to dogs in the presence of 10 uM of ADP and 1 uM of epinephrine at 300 min; format: functional; settings: Canis lupus familiaris, 5 h; outline: as §1
Canis familiaris [18] = species on record: Canis familiaris; assay: In vitro concentration required to inhibit the rate of dog platelet aggregation (in platelet rich plasma) by 50% was determined in presence of 10 uM of ADP and 1 uM of epinephrine; format: functional; settings: Canis lupus familiaris; outline: as §2
Canis familiaris [19] = assay: Ex vivo antiplatelet activity was assessed following oral administration at a dose of 1 mg/kg to dogs in the presence of 10 uM of ADP and 1 uM of epinephrine at 40 min; format: functional; settings: Canis lupus familiaris; outline: as §1
Canis familiaris [20] = species on record: Canis familiaris; assay: Whole blood platelet count was determined as delta% from baseline; format: functional, Canis lupus familiaris; outline: as §4
Canis familiaris [21] = assay: Ex vivo antiplatelet activity was assessed following oral administration at a dose of 1 mg/kg to dogs in the presence of 10 uM of collagen and 1 uM of epinephrine at 40 min; format: functional; settings: Canis lupus familiaris; outline: as §1
Canis familiaris [22] = assay: Ex vivo antiplatelet activity was assessed following oral administration at a dose of 1 mg/kg to dogs in the presence of 10 uM of ADP and 1 uM of epinephrine at 480 min; format: functional; settings: Canis lupus familiaris, 8 h; outline: as §1
Canis familiaris [23] = assay: Ex vivo antiplatelet activity was assessed following oral administration at a dose of 1 mg/kg to dogs in the presence of 10 uM of ADP and 1 uM of epinephrine at 250 min; format: functional; settings: Canis lupus familiaris; outline: as §1
Canis familiaris [24] = assay: Ex vivo antiplatelet activity was assessed following oral administration at a dose of 1 mg/kg to dogs in the presence of […] and 1 uM of epinephrine at 150 min; format: functional; settings: Canis lupus familiaris, 2.5 h; outline: as §1
Canis familiaris [25] = assay: Ex vivo antiplatelet activity was assessed following oral administration at a dose of 1 mg/kg to dogs in the presence of 10 uM of collagen and 1 uM of epinephrine at 480 min; format: functional; settings: Canis lupus familiaris, 8 h; outline: as §1
Canis familiaris [26] = assay: Ex vivo antiplatelet activity was assessed following oral administration at a dose of 1 mg/kg to dogs in the presence of […] and 1 uM of epinephrine at 0 min; format: functional; settings: Canis lupus familiaris, 0 h; outline: as §1
Canis familiaris [27] = assay: Ex vivo antiplatelet activity was assessed following oral administration at a dose of 1 mg/kg to dogs in the presence of 10 uM of ADP and 1 uM of epinephrine at 20 min; format: functional; settings: Canis lupus familiaris; outline: as §1
Canis familiaris [28] = assay: Ex vivo antiplatelet activity was assessed following oral administration at a dose of 1 mg/kg to dogs in the presence of 10 uM of ADP and 1 uM of epinephrine at 0 min; format: functional; settings: Canis lupus familiaris, 0 h; outline: as §1
Canis familiaris [29] = assay: Ex vivo antiplatelet activity was assessed following oral administration at a dose of 1 mg/kg to dogs in the presence of 10 uM of collagen and 1 uM of epinephrine at 90 min; format: functional; settings: Canis lupus familiaris, 1.5 h; outline: as §1
Canis familiaris [30] = assay: Ex vivo antiplatelet activity was assessed following oral administration at a dose of 1 mg/kg to dogs in the presence of 10 uM of collagen and 1 uM of epinephrine at 350 min; format: functional; settings: Canis lupus familiaris; outline: as §1
Homo sapiens [31] = species on record: Homo sapiens; assay: In vitro concentration required to inhibit the rate of human platelet aggregation (in platelet rich plasma) by 50% was determined in presence of 0.5 U/mL of thrombin and 1 mM GPRP; format: functional; outline: as §2
Canis familiaris [32] = assay: Ex vivo antiplatelet activity was assessed following oral administration at a dose of 1 mg/kg to dogs in the presence of 10 uM of ADP and 1 uM of epinephrine at 70 min; format: functional; settings: Canis lupus familiaris; outline: as §1
Homo sapiens [33] = species on record: Homo sapiens; assay: In vitro concentration required to inhibit the rate of human platelet aggregation (in platelet rich plasma) by 50% was determined in presence of 10 ug/mL of collagen; format: functional; outline: as §2
Canis familiaris [34] = assay: Ex vivo antiplatelet activity was assessed following oral administration at a dose of 1 mg/kg to dogs in the presence of 10 uM of ADP and 1 uM of epinephrine at 150 min; format: functional; settings: Canis lupus familiaris, 2.5 h; outline: as §1
Canis familiaris [35] = species on record: Canis familiaris; assay: In vitro concentration required to inhibit the rate of dog platelet aggregation (in platelet rich plasma) by 50% was determined in presence of 10 ug/mL of collagen and 1 uM of epinephrine; format: functional; settings: Canis lupus familiaris; outline: as §2
Homo sapiens [36] = species on record: Homo sapiens; assay: Concentration required to inhibit platelet aggregation by 50%; format: functional; outline: as §3

IC50 [3]: 42 nM
IC50 (Homo sapiens [10]): 36 nM
IC50 [13]: 40 nM
IC50 (Homo sapiens [14]): 23 nM
IC50 (Homo sapiens [15]): 32 nM
IC50 (Canis familiaris [18]): 41 nM
IC50 (Homo sapiens [31]): 27 nM
IC50 (Homo sapiens [33]): 67 nM
IC50 (Canis familiaris [35]): 40 nM
IC50 (Homo sapiens [36]): 32 nM
SMILES: C[C@H](CC(=O)O)NC(=O)CN1CCC[C@@H](CCC2CCNCC2)C1=O
inhibition in vivo at 1 mg/kg (Canis familiaris [1]): 3%
inhibition in vivo at 1 mg/kg (Canis familiaris [2]): 96%
inhibition in vivo at 1 mg/kg (Canis familiaris [4]): 81%
inhibition in vivo at 1 mg/kg (Canis familiaris [5]): 2%
inhibition in vivo at 1 mg/kg (Canis familiaris [6]): 67%
inhibition in vivo at 1 mg/kg (Canis familiaris [7]): 79%
inhibition in vivo at 1 mg/kg (Canis familiaris [8]): 72%
inhibition in vivo at 1 mg/kg (Canis familiaris [9]): 78%
inhibition in vivo at 1 mg/kg (Canis familiaris [11]): 94%
inhibition in vivo at 1 mg/kg (Canis familiaris [12]): 48%
Platelet count (Canis familiaris [16]): 322000 µL⁻¹
inhibition in vivo at 1 mg/kg (Canis familiaris [17]): 91%
inhibition in vivo at 1 mg/kg (Canis familiaris [19]): 86%
Delta (Canis familiaris [20]): -0.5% [middle of 10 runs]
inhibition in vivo at 1 mg/kg (Canis familiaris [21]): 79%
inhibition in vivo at 1 mg/kg (Canis familiaris [22]): 63%
inhibition in vivo at 1 mg/kg (Canis familiaris [23]): 90%
inhibition in vivo at 1 mg/kg (Canis familiaris [24]): 94%
inhibition in vivo at 1 mg/kg (Canis familiaris [25]): 31%
inhibition in vivo at 1 mg/kg (Canis familiaris [26]): 0%
inhibition in vivo at 1 mg/kg (Canis familiaris [27]): 50%
inhibition in vivo at 1 mg/kg (Canis familiaris [28]): 0%
inhibition in vivo at 1 mg/kg (Canis familiaris [29]): 75%
inhibition in vivo at 1 mg/kg (Canis familiaris [30]): 54%
inhibition in vivo at 1 mg/kg (Canis familiaris [32]): 93%
inhibition in vivo at 1 mg/kg (Canis familiaris [34]): 96%

IC50 (Homo sapiens [15]): 7800 nM
SMILES: C[C@@H](CC(=O)O)NC(=O)CN1CCC[C@@H](CCC2CCNCC2)C1=O

IC50 (Homo sapiens [15]): 8400 nM
SMILES: O=C(O)CCNC(=O)CNC(=O)CCCC1CCNCC1

IC50 (Homo sapiens [15]): 680 nM
SMILES: CC(=O)N[C@H]1CSSC[C@@H](C(=O)O)NC(=O)[C@H](CC(=O)O)NC(=O)CNC(=O)[C@H](CCCN=C(N)N)NC1=O (Ac-CRGDC-OH; disulfide 1-5)

IC50 (Homo sapiens [15]): 83 nM
SMILES: O=C(O)CCNC(=O)CN1CCC[C@@H](CCC2CCNCC2)C1=O
